Source: ChEMBL document CHEMBL1125210, “Benzylated 1,2,3-triazoles as anticoccidiostats” (J Med Chem, 1991)
The source made the active and inactive calls. No cut-off for these calls is given here.

Columns and labels:
Eimeria tenella = assay: Anticoccidial activity in chicken against E. tenella; assay type: functional; design: Reduction: concentration or dose not given beside the values
Outline: (§1)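 3-Day-old chicks infected separately with E. tenella or E. acervulina; test compound given mixed in the feed at the stated rates. Activity was scored as percent suppression of oocyst production versus infected, unmedicated controls. Toxicity was judged from average weight gain relative to uninfected controls.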

Eimeria acervulina = assay: Anticoccidial activity in chicken against Eimeria acervulina.; assay type: functional; design: Reduction: concentration or dose not given beside the values; outline: as §1
Gallus gallus [1] = species: Gallus gallus; assay: The compound was tested for anti-coccidial activity in chicken against E. hagani(DP-786) measured at dose 125(ppm in diet); assay type: functional
Gallus gallus [2] = species: Gallus gallus; assay: The compound was tested for anti-coccidial activity in chicken against E. mitis(LS-84) measured at dose 125(ppm in diet); assay type: functional
Gallus gallus [3] = species: Gallus gallus; assay: The compound was tested for anti-coccidial activity in chicken against E. praecox(DP-785) measured at dose 125(ppm in diet); assay type: functional
Gallus gallus [4] = species: Gallus gallus; assay: The compound was tested for anti-coccidial activity in chicken against E. tenella(DP-761) measured at dose 125(ppm in diet); assay type: functional
Gallus gallus [5] = species: Gallus gallus; assay: The compound was tested for anti-coccidial activity in chicken against E. brunetti (FS-103) measured at dose 125(ppm in diet); assay type: functional
Gallus gallus [6] = species: Gallus gallus; assay: The compound was tested for anti-coccidial activity in chicken against E. acervulina (DP-761) measured at dose 125(ppm in diet); assay type: functional
Gallus gallus [7] = species: Gallus gallus; assay: The compound was tested for anti-coccidial activity in chicken against E. maxima(DP-776) measured at dose 125(ppm in diet); assay type: functional
Gallus gallus [8] = species: Gallus gallus; assay: The compound was tested for anti-coccidial activity in chicken against E. mitis(LS-84) measured at dose 33(ppm in diet); assay type: functional
Gallus gallus [9] = species: Gallus gallus; assay: The compound was tested for anti-coccidial activity in chicken against E. tenella(DP-761) measured at dose 33(ppm in diet); assay type: functional
Gallus gallus [10] = species: Gallus gallus; assay: The compound was tested for anti-coccidial activity in chicken against E. hagani(DP-786) measured at dose 33(ppm in diet); assay type: functional
Gallus gallus [11] = species: Gallus gallus; assay: The compound was tested for anti-coccidial activity in chicken against E. praecox(DP-785) measured at dose 33(ppm in diet); assay type: functional
Gallus gallus [12] = species: Gallus gallus; assay: The compound was tested for anti-coccidial activity in chicken against E. brunetti (FS-103) measured at dose 33(ppm in diet); assay type: functional
Gallus gallus [13] = species: Gallus gallus; assay: The compound was tested for anti-coccidial activity in chicken against E. maxima(DP-776) measured at dose 33(ppm in diet); assay type: functional
Gallus gallus [14] = species: Gallus gallus; assay: The compound was tested for anti-coccidial activity in chicken against E. acervulina (DP-761) measured at dose 33(ppm in diet); assay type: functional
Gallus gallus [15] = species: Gallus gallus; assay: The compound was tested for anti-coccidial activity in chicken against Eimeria praecox (DP-785) measured at dose 60 (ppm in diet); assay type: functional
Gallus gallus [16] = species: Gallus gallus; assay: The compound was tested for anti-coccidial activity in chicken against Eimeria hagani (DP-786) measured at dose 60 (ppm in diet); assay type: functional
Gallus gallus [17] = species: Gallus gallus; assay: The compound was tested for anti-coccidial activity in chicken against Eimeria brunetti (FS-103) measured at dose 60 (ppm in diet); assay type: functional
Gallus gallus [18] = species: Gallus gallus; assay: The compound was tested for anti-coccidial activity in chicken against Eimeria mitis (LS-84) measured at dose 60 (ppm in diet); assay type: functional
Gallus gallus [19] = species: Gallus gallus; assay: The compound was tested for anti-coccidial activity in chicken against Eimeria maxima (DP-776) measured at dose 60 (ppm in diet); assay type: functional
Gallus gallus [20] = species: Gallus gallus; assay: The compound was tested for anti-coccidial activity in chicken against E. acervulina; Inactive; assay type: functional, organism-based; outline: as §1
Gallus gallus [21] = species: Gallus gallus; assay: The compound was tested for anti-coccidial activity in chicken against Eimeria brunetti (FS-103) measured at dose 100 (ppm in diet); assay type: functional
Gallus gallus [22] = species: Gallus gallus; assay: The compound was tested for anti-coccidial activity in chicken against Eimeria maxima (DP-776) measured at dose 100 (ppm in diet); assay type: functional
Gallus gallus [23] = species: Gallus gallus; assay: The compound was tested for anti-coccidial activity in chicken against Eimeria acervulina (DP-761) measured at dose 100 (ppm in diet); assay type: functional
Gallus gallus [24] = species: Gallus gallus; assay: The compound was tested for anti-coccidial activity in chicken against Eimeria hagani (DP-786) measured at dose 100 (ppm in diet); assay type: functional
Gallus gallus [25] = species: Gallus gallus; assay: The compound was tested for anti-coccidial activity in chicken against Eimeria praecox (DP-785) measured at dose 100 (ppm in diet); assay type: functional
Gallus gallus [26] = species: Gallus gallus; assay: The compound was tested for anti-coccidial activity in chicken against Eimeria tenella (DP-761) measured at dose 100 (ppm in diet); assay type: functional
Outline: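 Test article mixed into the feed at the stated rates and given to 3-day-old chicks infected with […]. Each Eimeria species was inoculated separately. Activity was scored as percent suppression of oocyst output relative to infected, unmedicated controls. Toxicity was judged from average weight gain relative to uninfected controls.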

Gallus gallus [27] = species: Gallus gallus; assay: The compound was tested for anti-coccidial activity in chicken against Eimeria mitis (LS-84) measured at dose 100 (ppm in diet); assay type: functional

NC(=O)c1nnn(Cc2ccc(C(=O)c3ccc(Cl)cc3)c(Cl)c2)c1N
MED (Eimeria tenella): > 500 ppm | Reduction (Eimeria acervulina): 90%

NC(=O)c1nnn(Cc2cc(Cl)c(C(=O)c3ccc(F)cc3)c(Cl)c2)c1N
Reduction (Eimeria tenella): 90% | Reduction (Eimeria acervulina): 90%

N#Cc1ccc(C(=O)c2c(Cl)cc(Cn3nnc(C(N)=O)c3N)cc2Cl)cc1
Reduction (Eimeria tenella): 90% | Reduction (Eimeria acervulina): 90%

NC(=O)c1nnn(Cc2ccc(C(=O)c3ccc(Cl)cc3)cc2)c1N
MED (Eimeria tenella): > 500 ppm | Minimum active dose (Eimeria acervulina): > 500 ppm

NC(=O)c1nnn(Cc2ccc(C(=O)c3c(Cl)cccc3Cl)cc2)c1N
MED (Eimeria tenella): > 250 ppm | MED (Eimeria acervulina): > 250 ppm

CCCc1ncc(C[n+]2ccccc2C)c(N)n1.Cl.[Cl-] [AMPROLIUM]
Reduction (Eimeria tenella): 80% | Reduction (Eimeria acervulina): 80% | Reduction (Gallus gallus [1]): 0% | Reduction (Gallus gallus [2]): 36% | Reduction (Gallus gallus [3]): 18% | Reduction (Gallus gallus [4]): 100% | Reduction (Gallus gallus [5]): 79% | Reduction (Gallus gallus [6]): 7% | Reduction (Gallus gallus [7]): 0%

N=C(N/N=C/c1ccc(Cl)cc1)N/N=C/c1ccc(Cl)cc1 [ROBENIDINE]
Reduction (Gallus gallus [8]): 100% | Reduction (Gallus gallus [9]): 0% | Reduction (Gallus gallus [10]): 0% | Reduction (Eimeria tenella): 80% | Reduction (Eimeria acervulina): 80% | Reduction (Gallus gallus [11]): 54% | Reduction (Gallus gallus [12]): 100% | Reduction (Gallus gallus [13]): 21% | Reduction (Gallus gallus [14]): 99.9%

NC(=O)c1nnn(Cc2ccc(Cl)c(C(=O)c3ccc(Cl)cc3)c2)c1N
Reduction (Eimeria tenella): 90% | Reduction (Eimeria acervulina): 90%

NC(=O)c1nnn(Cc2cc(Cl)c(C(=O)c3ccc(Br)cc3)c(Cl)c2)c1N
Reduction (Eimeria tenella): 90% | Reduction (Eimeria acervulina): 80%

NC(=O)c1nnn(Cc2cc(Cl)c(C(=O)c3ccccc3)c(Cl)c2)c1N
Reduction (Eimeria tenella): 90% | Reduction (Eimeria acervulina): 90%

CC[C@@H](C(=O)[C@@H](C)[C@@H](O)[C@H](C)[C@@H]1O[C@@H]([C@@H](CC)C(=O)O)CC[C@@H]1C)[C@H]1O[C@]2(C=C[C@@H](O)[C@]3(CC[C@@](C)([C@H]4CC[C@](O)(CC)[C@H](C)O4)O3)O2)[C@H](C)C[C@@H]1C [SALINOMYCIN]
Reduction (Eimeria tenella): 85% | Reduction (Gallus gallus [15]): 62% | Reduction (Gallus gallus [16]): 0% | Reduction (Gallus gallus [17]): 74% | Reduction (Gallus gallus [18]): 91% | Reduction (Gallus gallus [19]): 0%

Nc1ncnc2c1ncn2Cc1c(F)cccc1Cl [ARPRINOCID]
Reduction (Eimeria tenella): 80% | Reduction (Eimeria acervulina): 80%

NC(=O)c1nnn(Cc2cc(Cl)c(C(=O)c3ccc(Cl)c(Cl)c3)c(Cl)c2)c1N
Reduction (Eimeria tenella): 90% | Reduction (Eimeria acervulina): 90%

NC(=O)c1nnn(Cc2cc(Cl)c(C(=O)c3cc(Cl)cc(Cl)c3)c(Cl)c2)c1N
Reduction (Eimeria tenella): > 99% | Reduction (Eimeria acervulina): > 99%

NC(=O)c1nnn(Cc2cc(Cl)c(C(=O)c3ccc(C(Cl)=C(Cl)Cl)cc3)c(Cl)c2)c1N
Reduction (Eimeria tenella): 80% | Reduction (Eimeria acervulina): 90%

NC(=O)c1nnn(Cc2ccccc2)c1N
Reduction (Gallus gallus [20]): inactive

NC(=O)c1nnn(Cc2cc(Cl)c(C(=O)c3ccc(Cl)cc3)c(Br)c2)c1N
Reduction (Eimeria tenella): 90% | Reduction (Eimeria acervulina): 90%

NC(=O)c1nnn(Cc2cccc(C(=O)c3ccc(Cl)cc3)c2)c1N
MED (Eimeria tenella): > 500 ppm | Reduction (Eimeria acervulina): 90%

NC(=O)c1nnn(Cc2cc(Cl)c(C(=O)c3ccc(I)cc3)c(Cl)c2)c1N
Reduction (Eimeria tenella): >99% | Reduction (Eimeria acervulina): 90%

NC(=O)c1nnn(Cc2cc(Cl)cc(Cl)c2)c1N
MED (Eimeria tenella): > 125 ppm | MED (Eimeria acervulina): > 125 ppm

COC(=O)c1ccc(C(=O)c2c(Cl)cc(Cn3nnc(C(N)=O)c3N)cc2Cl)cc1
MED (Eimeria tenella): > 250 ppm | MED (Eimeria acervulina): > 250 ppm

Cc1cc(C)nc(O)n1.O=C(Nc1ccc([N+](=O)[O-])cc1)Nc1ccc([N+](=O)[O-])cc1 [NICARBAZIN]
Reduction (Eimeria tenella): 80% | Reduction (Eimeria acervulina): 80% | Reduction (Gallus gallus [1]): 0% | Reduction (Gallus gallus [2]): 100% | Reduction (Gallus gallus [3]): 34% | Reduction (Gallus gallus [4]): 100% | Reduction (Gallus gallus [5]): 100% | Reduction (Gallus gallus [6]): 0% | Reduction (Gallus gallus [7]): 21%

NC(=O)c1nnn(Cc2cc(F)c(C(=O)c3ccc(Cl)cc3)c(Cl)c2)c1N
Reduction (Eimeria tenella): 90% | Reduction (Eimeria acervulina): 90%

NC(=O)c1nnn(Cc2ccc(C(=O)c3ccc(Cl)cc3Cl)c(Cl)c2)c1N
Reduction (Eimeria tenella): 90% | MED (Eimeria acervulina): > 250 ppm

CC[C@@H](C(=O)[C@@H](C)[C@@H](O)[C@H](C)CCc1ccc(C)c(O)c1C(=O)O)[C@H]1O[C@](CC)([C@H]2CC[C@](O)(CC)[C@H](C)O2)C[C@@H]1C [LASALOCID]
Reduction (Eimeria tenella): 80% | Reduction (Eimeria acervulina): 80% | Reduction (Gallus gallus [21]): 100% | Reduction (Gallus gallus [22]): 100% | Reduction (Gallus gallus [23]): 16% | Reduction (Gallus gallus [24]): 74% | Reduction (Gallus gallus [25]): 34% | Reduction (Gallus gallus [26]): 100% | Reduction (Gallus gallus [27]): 100%

NC(=O)c1nnn(Cc2ccc(Cl)cc2)c1N
MED (Eimeria tenella): > 1000 ppm | Reduction (Eimeria acervulina): 80%

NC(=O)c1ncn(Cc2ccc(Cl)c(Cl)c2)c1N
Reduction (Eimeria tenella): >99% | Reduction (Eimeria acervulina): >99%

NC(=O)c1nnn(Cc2ccc(Cl)c(Cl)c2)c1N
Reduction (Eimeria tenella): 80% | Reduction (Eimeria acervulina): 80%

NC(=O)c1nnn(Cc2ccc(C(=O)c3c(Cl)cc(Cl)cc3Cl)cc2)c1N
MED (Eimeria tenella): > 250 ppm | Reduction (Eimeria acervulina): 90%
